We go through 21 compounds from ChEMBL document CHEMBL1136621 (Bioorg Med Chem Lett, 2003).

pIC50: −log10 of the molar value.

One may read the pIC50 as the IC50 on a negative log10 scale, so that one unit is a factor of ten. Read a high pIC50 as a small IC50.

The target of data set [1] is T1, Dihydropyrimidine dehydrogenase [NADP(+)] (Homo sapiens, UniProt Q12882).
T1 sequence (Q12882 whole entry): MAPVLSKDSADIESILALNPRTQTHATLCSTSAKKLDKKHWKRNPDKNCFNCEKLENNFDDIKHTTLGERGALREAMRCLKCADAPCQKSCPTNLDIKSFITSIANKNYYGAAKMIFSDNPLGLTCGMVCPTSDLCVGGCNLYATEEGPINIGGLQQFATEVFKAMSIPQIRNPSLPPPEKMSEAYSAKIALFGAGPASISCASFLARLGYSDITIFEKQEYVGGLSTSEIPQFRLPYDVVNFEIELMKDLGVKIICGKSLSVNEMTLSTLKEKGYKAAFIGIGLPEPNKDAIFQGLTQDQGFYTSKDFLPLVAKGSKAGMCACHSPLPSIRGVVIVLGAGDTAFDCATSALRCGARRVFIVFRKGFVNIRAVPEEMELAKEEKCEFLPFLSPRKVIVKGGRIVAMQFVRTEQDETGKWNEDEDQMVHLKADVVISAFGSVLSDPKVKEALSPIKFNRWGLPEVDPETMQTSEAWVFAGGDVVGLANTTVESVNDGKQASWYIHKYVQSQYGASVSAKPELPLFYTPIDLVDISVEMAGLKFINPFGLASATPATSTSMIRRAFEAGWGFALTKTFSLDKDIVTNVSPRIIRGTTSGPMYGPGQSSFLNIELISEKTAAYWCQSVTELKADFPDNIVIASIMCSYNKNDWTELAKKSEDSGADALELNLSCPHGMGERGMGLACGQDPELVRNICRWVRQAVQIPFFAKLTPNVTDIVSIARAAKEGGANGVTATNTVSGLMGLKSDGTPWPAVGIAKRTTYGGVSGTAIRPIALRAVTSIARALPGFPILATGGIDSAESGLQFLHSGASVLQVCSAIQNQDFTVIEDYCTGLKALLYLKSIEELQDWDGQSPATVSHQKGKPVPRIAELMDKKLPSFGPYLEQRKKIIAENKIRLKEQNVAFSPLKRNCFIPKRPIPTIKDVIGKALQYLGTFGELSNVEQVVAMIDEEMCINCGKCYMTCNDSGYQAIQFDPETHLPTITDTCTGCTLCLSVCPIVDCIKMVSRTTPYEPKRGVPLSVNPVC
The data set can be described thus: Inhibitory activity against dihydropyrimidine dehydrogenase (DPD).

A short description of data set [2]: Stability in serum determined 1 hour after treatment. The conditions noted are these: read-out: Stability. Type of data set: ADME, cell-free. Summed up: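 Compound incubated in serum; stability reported as the percentage remaining after 1 h.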
Data set [3] is filed under the species Homo sapiens. The data set can be described thus: Susceptibility to human liver enzyme at a concentration 2.5 mM. Type of data set: functional. In outline:
(§1)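 Crude enzyme extracts from human liver and intestine; substrate at 2.5 mM. Conversion rate expressed as nmol/mg protein/h. L/I is the ratio of the liver rate to the intestine rate.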

The nature of data set [4]: Ratio of tumor and plasma 5-FU concentration in HT-3 (human cervical cancer) xenograft mice on co-administration with Capecitabine. It counts as functional.
The species entered for data set [5] is Homo sapiens. The data set can be described thus: Susceptibility to human intestine enzyme at a concentration 2.5 mM. It counts as functional. Summed up:
as §1

Data set [6] is described as follows: Stability at pH 2.0-7.4 determined 2 hours after treatment. It counts as physicochemical. The conditions noted are these: buffer, read-out: Stability. In outline: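 Compound held in aqueous solution at pH 2.0–7.4 for 2 h at 37 °C. Stability reported as the percentage of compound remaining.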
For data set [7], the system named is Mus musculus. The data set can be described thus: Tumour concentration of 5-FU in HT-3 (human cervical cancer) xenograft mice at 33.7 mg/kg oral dose co-administered with 135 mg/kg Capecitabine. It counts as functional.
Data set [8] has as its system Mus musculus. Description: Plasma concentration of 5-FU in HT-3 (human cervical cancer) xenograft mice at 33.7 mg/kg oral dose co-administered with 135 mg/kg Capecitabine. Type of data set: functional, organism-based.
Data set [9] has as its target Cytidine deaminase (Homo sapiens) (UniProt P32320). The data set can be described thus: Susceptibility to Cyd deaminase at a substrate concentration of 2.0 mM.
Data set [10] concerns Mus musculus. Description: Tumour concentration of 5-FU in HT-3 (human cervical cancer) xenograft mice at 1.38 mg/kg oral dose co-administered with 135 mg/kg Capecitabine. Type of data set: functional. (In general: Xenograft models place foreign cells or tissue in a host animal.)
Data set [11] addresses T2, Thymidine phosphorylase (Homo sapiens) (UniProt P19971).
T2 sequence (whole entry): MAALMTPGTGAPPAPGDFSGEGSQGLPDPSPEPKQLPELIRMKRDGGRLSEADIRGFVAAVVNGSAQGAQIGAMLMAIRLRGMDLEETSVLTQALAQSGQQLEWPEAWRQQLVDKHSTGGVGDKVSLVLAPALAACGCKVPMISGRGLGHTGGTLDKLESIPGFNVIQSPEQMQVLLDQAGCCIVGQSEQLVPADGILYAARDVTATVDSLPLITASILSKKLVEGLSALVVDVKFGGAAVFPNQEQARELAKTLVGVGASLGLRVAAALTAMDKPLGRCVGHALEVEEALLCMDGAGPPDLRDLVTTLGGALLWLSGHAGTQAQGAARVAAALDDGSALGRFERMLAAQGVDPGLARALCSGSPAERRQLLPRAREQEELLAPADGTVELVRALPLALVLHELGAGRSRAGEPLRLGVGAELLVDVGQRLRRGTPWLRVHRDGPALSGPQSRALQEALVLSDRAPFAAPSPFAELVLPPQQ
Description: Susceptibility to thymidine phosphorylase (ThdPase) at a substrate concentration of 1.0 mM.

Data set [12] deals with T3, Cocaine esterase (Homo sapiens, UniProt O00748).
T3 sequence (O00748 whole entry): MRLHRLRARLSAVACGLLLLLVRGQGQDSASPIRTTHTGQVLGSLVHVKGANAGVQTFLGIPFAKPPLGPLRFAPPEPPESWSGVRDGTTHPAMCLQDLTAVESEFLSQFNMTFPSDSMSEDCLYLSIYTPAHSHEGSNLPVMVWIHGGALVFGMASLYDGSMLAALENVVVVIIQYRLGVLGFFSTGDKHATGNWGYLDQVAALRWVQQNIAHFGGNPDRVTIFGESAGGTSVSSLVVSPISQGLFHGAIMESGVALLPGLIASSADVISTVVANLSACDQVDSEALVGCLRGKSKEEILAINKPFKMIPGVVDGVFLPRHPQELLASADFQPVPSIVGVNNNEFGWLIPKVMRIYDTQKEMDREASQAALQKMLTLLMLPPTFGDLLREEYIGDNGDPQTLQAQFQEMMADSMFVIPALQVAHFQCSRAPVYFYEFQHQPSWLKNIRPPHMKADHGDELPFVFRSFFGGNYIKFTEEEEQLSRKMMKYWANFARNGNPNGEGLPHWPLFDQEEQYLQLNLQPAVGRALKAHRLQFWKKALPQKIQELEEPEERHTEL
The data set can be described thus: Susceptibility to carboxylesterase in human intestine at a concentration 2.5 mM. Type of data set: tissue-based. Particulars: 2500 µM. Summed up:
as §1

For data set [13], the system named is Mus musculus. The data set can be described thus: Tumour concentration of 5-FU in HT-3 (human cervical cancer) xenograft mice at 135 mg/kg oral dose. It counts as functional.
The test system of data set [14] is Lung carcinoma cell line. The data set can be described thus: Antitumor activity in human lung carcinoma. It counts as functional.
Data set [15] deals with T3, Cocaine esterase. The data set can be described thus: Susceptibility to carboxylesterase in human liver at a concentration 2.5 mM. Type of data set: tissue-based. Particulars: 2500 µM. Summed up: as §1
Data set [16] concerns Mus musculus. Description: Plasma concentration of 5-FU in HT-3 (human cervical cancer) xenograft mice at 135 mg/kg oral dose. It counts as functional, organism-based. Details: dose 135 mg/kg.
Data set [17] relates to carboxylesterase (Homo sapiens). The data set can be described thus: Relative susceptibility to human carboxylesterase in liver and intestine (L/I ratio).

Sequence of Cytidine deaminase (Homo sapiens) (P32320 whole entry): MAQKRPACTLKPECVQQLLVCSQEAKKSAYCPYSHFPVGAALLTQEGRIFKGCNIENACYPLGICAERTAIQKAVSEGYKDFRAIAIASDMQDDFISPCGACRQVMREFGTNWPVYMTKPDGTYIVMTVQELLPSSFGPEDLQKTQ

In the case of `Oc1ncc(/C=C/c2ccccc2)c(O)n1`, the pIC50 in data set [1] is 7.37.

In the case of `N#Cc1c[nH]c(=O)[nH]c1=O`, the pIC50 in data set [1] was 6.70.

With `C=Cc1cn([C@@H]2O[C@H](C)[C@@H](OC(C)=O)[C@H]2OC(C)=O)c(=O)nc1N`, the remaining at 1 h in data set [2] is 61%. For the same compound, the Susceptibility in data set [3] was 130 nmol/mg protein/h; in data set [5] it was 28 nmol/mg protein/h. Also, the Ratio_tumour/plasma in data set [4] amounted to 13. Moreover, the remaining at 2 h in [6] came to 100%. The “Tumour_[5-FU]” value in [7] is listed as 13 nmol/g. Also, the Plasma [5-FU] in data set [8] was found to be 1 nmol/mL.

Turning to `C[C@H]1O[C@@H](n2cc(F)c(N)nc2=O)[C@H](O)[C@@H]1O`, the Relative susceptibility in [9] amounted to 1.

In data set [9], `C#Cc1cn([C@@H]2O[C@H](C)[C@@H](O)[C@H]2O)c(=O)nc1N` registered a Relative susceptibility of 0.034.

In the case of `C=Cc1cnc(O)nc1O`, the pIC50 in data set [1] is 7.05. For the same compound, the Ratio_tumour/plasma in data set [4] is given as 3.8. Also, in data set [10], the “Tumour_[5-FU]” value came to 12 nmol/g.

`C=Cc1cn([C@@H]2O[C@H](C)[C@@H](O)[C@H]2O)c(=O)nc1N`: in [9], the Relative susceptibility amounted to 0.14.

In the case of `O=c1[nH]cc(Cc2cccc(OCc3ccccc3)c2)c(=O)[nH]1`, in data set [1], the pIC50 was 7.01.

In data set [11], `C=Cc1cn([C@@H]2O[C@H](C)C(O)[C@H]2O)c(=O)[nH]c1=O` (single isomer, unassigned) returned a Relative susceptibility of 0.2.

Take `C[C@H]1O[C@@H](n2cc(Cc3cccc(OCc4ccccc4)c3)c(=O)[nH]c2=O)[C@H](O)C1O` (single isomer, unassigned): in data set [11], the Relative susceptibility is under 0.01.

`O=c1[nH]cc(I)c(=O)[nH]1` showed a pIC50 in data set [1] of 6.66.

Take `CCCCCOC(=O)Nc1nc(=O)n([C@@H]2O[C@H](C)[C@@H](O)[C@H]2O)cc1F` [CAPECITABINE]: the Susceptibility is reported as 5.3 nmol/mg protein/h in [12] and 79 nmol/mg protein/h in data set [15]. The “Tumour_[5-FU]” value in data set [13] was 3.5 nmol/g. Also, the Activity in data set [14] is 377 mg/kg. Besides, the Plasma [5-FU] in data set [16] amounted to 0.62 nmol/mL.

Consider `C#Cc1c[nH]c(=O)[nH]c1=O`, for which, in data set [1], the pIC50 was 7.85.

As to `CCCCCOC(=O)Nc1nc(=O)n([C@@H]2O[C@H](C)[C@@H](O)[C@H]2O)cc1I`, the Susceptibility in data set [12] amounted to 18 nmol/mg protein/h; in [15] it was 90 nmol/mg protein/h. Besides, the Susceptibilty Ratio (Liver/Intestine) in [17] was determined as 5.

`C[C@H]1O[C@@H](n2cc(C#N)c(=O)[nH]c2=O)[C@H](O)C1O` (single isomer, unassigned) displayed a Relative susceptibility in data set [11] of under 0.01.

On to `C[C@H]1O[C@@H](n2cc(I)c(N)nc2=O)[C@H](O)[C@@H]1O`, for which the Relative susceptibility in data set [9] came out at 0.33.

For the compound `C=Cc1cn([C@@H]2O[C@H](C)[C@@H](O)[C@H]2O)c(=O)nc1NC(=O)OCCCCC`, the Susceptibility in [12] is under 5 nmol/mg protein/h; in data set [15], 110 nmol/mg protein/h. Further, the Susceptibilty Ratio (Liver/Intestine) in data set [17] is over 22.

`C[C@H]1O[C@@H](n2cc(/C=C/c3ccccc3)c(=O)[nH]c2=O)[C@H](O)C1O` (single isomer, unassigned) registered a Relative susceptibility in data set [11] of under 0.01.

Compound `C[C@H]1O[C@@H](n2cc(I)c(=O)[nH]c2=O)[C@H](O)C1O` (single isomer, unassigned) yielded a Relative susceptibility in data set [11] of 2.3.

Consider `C[C@H]1O[C@@H](n2cc(F)c(=O)[nH]c2=O)[C@H](O)C1O` (single isomer, unassigned), for which, in data set [11], the Relative susceptibility stood at 1.

`C#Cc1cn([C@@H]2O[C@H](C)C(O)[C@H]2O)c(=O)[nH]c1=O` (single isomer, unassigned): the Relative susceptibility in data set [11] amounted to 5.
